Molecules are shown by their SMILES. A number with no mark means an inactive call. Inconclusive results are not listed. Active and inactive are the calls of the source.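 The calls were made as follows, unless noted: active = viability at or below 27.92% in each of two runs, the all-compound median minus 4 SD; inconclusive = no clear call, values can overlap the other calls; inactive = the rest.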

The source of these data is PubChem BioAssay.

A short description of assay [1]: S. cerevisiae growth inhibition in permissive medium (OD615), pilot counter-assay for S. cerevisiae lifespan shortening project, permissive growth control (AID 705;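 active = growth inhibition above 25% in both replicates, a cutoff set 3 SD above the mean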). As to conditions: OD615, 24 h, at 10 µM, hits give high values. Summed up: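 Material: engineered DeaD yeast; compound dosing: one dose 10 µM, DMSO 0.25% final; measure: yeast growth inhibition indicated by reduced 24 h OD615; detection: OD615 turbidity read; incubation: cells pre-grown 4 h, then 24 h compound exposure, 30 °C humidified; medium: permissive synthetic complete medium with raffinose and galactose carbon sources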

Assay [2] in a line: S. cerevisiae growth inhibition in restrictive medium, OD615, pilot screen, restrictive growth control, yeast lifespan reduction project (AID 706;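 active = growth inhibition above a set limit, 3 SD over mean compound inhibition, in both replicates, cut at about 43% in these data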;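 also: modified DeaD lifespan yeast strain shifted to restrictive glucose medium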). As to conditions: OD615, 48 h, at 10 µM, hits give high values. The method in brief: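 material = engineered S. cerevisiae DeaD strain | medium = glucose-based CSMM-D restrictive medium | times = 4 h pre-incubation, 48 h exposure at 30 °C | technique = OD615 absorbance reading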

Assay [3] can be described thus: doxorubicin toxicity protection in MRP-1 cells – H69AR cells, CellTiter-Glo, duplicate, MRP-1 activator project, pilot screen (AID 807;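 active = viability increase at or above a cutoff of the median across tested compounds plus 3 SD, cut at about 8.5% in these data, passing the limit was not always enough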;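 also: compound pretreatment 18-22 h then 72 h combined with doxorubicin; 0% = doxorubicin alone and 100% = vehicle without doxorubicin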). The following applies: H69AR viability with doxorubicin, CellTiter-Glo luminescence; at 10 µM; hits give high values.
A short description of assay [4]: viability of HCT116 without oncogenic beta-catenin – human colon tumor cells, pilot screen (AID 823;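 active = cell viability at or below a set limit in both duplicate runs, the limit being the all-compound median minus 4 SD, cut at about 23% in these data, passing the limit was not always enough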;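 also: 0% = wells killed by 20 µM Hyamine and 100% = untreated DMSO cell wells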). The following applies: HCT116 beta-catenin knockout viability, CellTiter-Glo, 60 h; at 10 µM; hits give low values. In general terms: ATP-based viability assays read luminescence as a measure of living cells.
Assay [5] can be described thus: viability of PTEN-null HCT116 cells – cell-based, HCT116 clonal line, CellTiter-Glo, pilot screen (AID 824).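 Also: 0% = 20 µM Hyamine control and 100% = vehicle cell control.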 As to conditions: HCT116 PTEN-deleted viability, 60 h, at 10 µM, hits give low values.
Assay [6] is described as follows: RAM pathway blockade in budding yeast – dse1pr::URA3 reporter, 5-FOA selection, pilot screen (AID 869;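 active = inhibition over a set limit, the all-compound mean plus 3 SD, in both replicate runs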;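 also: 0% = DMSO wells with no growth and 100% = 10 µM 1-NA-PP1 with full growth; RAM network block rescues cells from 5-FOA so hits raise OD615 growth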). As to conditions: S. cerevisiae dse1pr::URA3 5-FOA growth, OD615, 2 d; at 10 µM; hits give high values; strain carries analog-sensitive mutant Cbk1 kinase.
Assay [7] is described as follows: RAM signaling pathway blockade in yeast – S. cerevisiae, Pdr1DBD-CYC8 efflux-inhibited sensitized strain, primary screen (AID 1298;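 active = RAM network inhibition above 8.4% in each of two replicates, 3 SD over the compound average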;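 also: 0% = DMSO untreated cells without growth and 100% = 10 µM 1-NA-PP1 full growth; higher means more yeast growth rescued from 5-FOA killing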). The following applies: S. cerevisiae cbk1-as DSE1-URA3 strain, 5-FOA growth OD615, 2 d; at 50 µM; hits give high values.

What is called viability is a read-out of living cells in per cent, often relative to untreated cells. As a reminder, the inhibition is the change of the read-out against control, counted positive when it falls. Consider `COc1ccc(Cl)cc1N(CC(=O)Nc1ccc2c(c1)OCCO2)S(C)(=O)=O`, for which the growth inhibition in assay [1] is -2.33%; in assay [2], 0.055%. In addition, in assay [3], the viability increase is -2.78%. Moreover, the viability in assay [4] was 92.7%; in assay [5], 89.4%. For the same compound, the inhibition in assay [6] is 3.33%. Besides, the RAM network inhibition in assay [7] is 2.8%.
Regarding `CC(=O)N(c1ccccc1)C1SC(=O)N(c2ccccc2)C1=O` (stereo not drawn), the figures for the growth inhibition in assay [1] and in assay [2] were -15.9% and -9.37%, respectively. Moreover, the viability increase in assay [3] was -0.06%. Moreover, the viability in assay [4] is 97.9%; in assay [5], 99.7%. Besides, in assay [6], the inhibition is 3.73%. Also, the RAM network inhibition in assay [7] was 6.65%.
Consider `CCOC(=O)C(C)Sc1nnc(Cn2c(=O)sc3ccccc32)n1-c1ccccc1` (stereo not drawn), for which the growth inhibition in assay [1] is 2.42%; in assay [2], -4.57%. For the same compound, the viability increase in assay [3] was -0.22%. Further, the viability in assay [4] was 95.6%; in assay [5], 92.6%. Also, the inhibition in assay [6] was 1.81%. The RAM network inhibition in assay [7] is 0.1%.
As for `CCNc1nc(C)nc2c1oc1ccccc12`, the growth inhibition in assay [1] was -8.28%; in assay [2], -30.6%. Further, the viability increase in assay [3] was 0.92%. Also, the viability was 101% in assay [4] and 89.5% in assay [5]. Further, the inhibition in assay [6] was 1.81%. In addition, the RAM network inhibition in assay [7] is 3.64%.
For `CCOc1cc2c(cc1OCC)C(c1ccc(O)c(OC)c1)NCC2` (stereo not drawn), the results for the growth inhibition in assay [1] and in assay [2] were -5.95% and -11.5%, respectively. In assay [3], the viability increase is -3.12%. Besides, the viability in assay [4] was 75.3%; in assay [5], 81.6%. In assay [6], the inhibition is 2.12%. Further, the RAM network inhibition in assay [7] was 1.63%.
Take `COc1ccccc1C(=O)N1CCN(c2cccc(Cl)c2)CC1`: the values for the growth inhibition in assay [1] and in assay [2] were -9.06% and -12.8%, respectively. Further, the viability increase in assay [3] is -4.63%. For the same compound, the values for the viability in assay [4] and in assay [5] were 15.4% (active) and 20% (active), respectively. Also, the inhibition in assay [6] is 2.75%. For the same compound, the RAM network inhibition in assay [7] was 2.22%.
For `N=c1n(CCO)c2ccccc2n1CCOc1ccc(Cl)cc1Cl`, the figures for the growth inhibition in assay [1] and in assay [2] were -0.15% and 4.96%, respectively. For the same compound, the viability increase in assay [3] is -8.35%. The viability in assay [4] was 1.5% (active); in assay [5] it was 1.54% (active). In assay [6], the inhibition was 1%. For the same compound, the RAM network inhibition in assay [7] is 0.72%.
In the case of `CC1(C)CC(=O)c2sc(NC(=O)c3ccco3)nc2C1`, the growth inhibition in assay [1] is -15%; in assay [2], -0.525%. Besides, the viability increase in assay [3] is -2.54%. In addition, the viability was 94.2% in assay [4] and 84.1% in assay [5]. The inhibition in assay [6] is 0.735%. Moreover, in assay [7], the RAM network inhibition is 2.58%.
On to `Cn1ccnc1SCC(=O)c1cc2ccccc2o1`, for which the figures for the growth inhibition in assay [1] and in assay [2] were -6.64% and -0.315%, respectively. For the same compound, in assay [3], the viability increase is -2.52%. Besides, the viability in assay [4] was 95.7%; in assay [5] it was 99.4%. Also, in assay [6], the inhibition is 0.57%. The RAM network inhibition in assay [7] is 1.04%.
Take `COc1ccc(C(c2sc3nc(C)nn3c2O)N2CCC(O)CC2)cc1OC` (stereo not drawn): the growth inhibition was 4.24% in assay [1] and 0.32% in assay [2]. Further, in assay [3], the viability increase is -0.06%. For the same compound, the results for the viability in assay [4] and in assay [5] were 106% and 100%, respectively. Further, in assay [6], the inhibition was 1.38%. Moreover, the RAM network inhibition in assay [7] was 5.56%.
With `O=C(CCS(=O)NCc1ccccc1)NCc1ccccc1` (stereo not drawn), the growth inhibition in assay [1] is -7.98%; in assay [2] it was -11.4%. The viability increase in assay [3] is -2.13%. Moreover, the viability in assay [4] is 99.7%; in assay [5], 99.9%. In addition, the inhibition in assay [6] is 0.425%. Besides, the RAM network inhibition in assay [7] is 1.51%.
On to `O=C1c2ccccc2-c2ncnc3c(N4CCOCC4)cc(N4CCOCC4)c1c23`, for which the growth inhibition in assay [1] was -12.8%; in assay [2] it was -3.37%. Besides, the viability increase in assay [3] is -7.53%. Moreover, the viability was 79.2% in assay [4] and 80.9% in assay [5]. Moreover, the inhibition in assay [6] was -0.74%. The RAM network inhibition in assay [7] is -1.52%.
As for `CCOC(=O)Cc1csc(NC(=O)COc2ccc(OC)cc2)n1`, the values for the growth inhibition in assay [1] and in assay [2] were -22.4% and -8.99%, respectively. In addition, in assay [3], the viability increase is -2.2%. For the same compound, the viability in assay [4] was 97.2%; in assay [5] it was 92.2%. Besides, the inhibition in assay [6] is 1.89%. Moreover, the RAM network inhibition in assay [7] is 0.64%.
On to `COc1ccccc1N1CCN(CCCC(=O)c2ccc(F)cc2)CC1`, for which the growth inhibition was -11.5% in assay [1] and 1.04% in assay [2]. Further, the viability increase in assay [3] was -0.78%. Besides, the viability was 80.6% in assay [4] and 88.9% in assay [5]. Further, the inhibition in assay [6] was 2.29%. In assay [7], the RAM network inhibition was -0.89%.
As to `Cn1cnnc1SCC(=O)Nc1ccccc1`, the growth inhibition in assay [1] is -6.99%; in assay [2] it was -16.3%. In addition, the viability increase in assay [3] is 2.03%. The viability in assay [4] is 100%; in assay [5], 102%. In addition, the inhibition in assay [6] is -0.32%. For the same compound, the RAM network inhibition in assay [7] is 1.79%.
Take `C=CCSc1nnc(Cn2c(=O)sc3ccccc32)n1C`: the growth inhibition in assay [1] is -5.41%; in assay [2], -8.71%. In addition, in assay [3], the viability increase is -0.84%. Further, the viability in assay [4] is 108%; in assay [5], 104%. In addition, in assay [6], the inhibition was -0.685%. The RAM network inhibition in assay [7] is 0.31%.
On to `COc1ccc(Br)cc1S(=O)(=O)N(CC(=O)N1CCOCC1)c1ccccc1`, for which the figures for the growth inhibition in assay [1] and in assay [2] were -2.82% and -7.74%, respectively. Further, the viability increase in assay [3] is -2.08%. Moreover, the viability in assay [4] is 98.1%; in assay [5] it was 98.6%. Further, the inhibition in assay [6] was 2.6%. Further, in assay [7], the RAM network inhibition was 3.62%.
For the compound `Cc1nc(CNS(=O)(=O)c2ccc3c(c2)CCCC3)cs1`, the growth inhibition in assay [1] is -5.81%; in assay [2], -2.64%. The viability increase in assay [3] was -1.72%. The viability was 96.7% in assay [4] and 73.8% in assay [5]. Further, in assay [6], the inhibition was 1.51%. For the same compound, the RAM network inhibition in assay [7] was 0.22%.
In the case of `CCOc1ccc(C(=O)c2nc3c(n2O)CCCC3)cc1`, the values for the growth inhibition in assay [1] and in assay [2] were -15% and -7.18%, respectively. Besides, the viability increase in assay [3] was 0.17%. Further, the viability in assay [4] was 91.1%; in assay [5] it was 103%. In assay [6], the inhibition was 1.41%. Moreover, in assay [7], the RAM network inhibition is -0.74%.
`CCOC(=O)C1=C(C)Nc2nc(C)nn2C1c1ccc(OC)c(OC)c1` (stereo not drawn): the growth inhibition is -6.55% in assay [1] and -3.96% in assay [2]. For the same compound, the viability increase in assay [3] was -3.45%. Moreover, the viability in assay [4] is 99.5%; in assay [5] it was 102%. Besides, the inhibition in assay [6] is 0.77%. Besides, in assay [7], the RAM network inhibition is 0.06%.
On to `COc1ccc(CC(=O)Nc2c3c(nn2C(C)(C)C)CS(=O)C3)cc1` (stereo not drawn), for which the growth inhibition in assay [1] is -13.6%; in assay [2] it was -4.57%. In addition, the viability increase in assay [3] was -0.14%. Further, the viability is 109% in assay [4] and 101% in assay [5]. Besides, in assay [6], the inhibition is 1.24%. In addition, the RAM network inhibition in assay [7] was 0.63%.
Regarding `Cn1c(C(=O)NC2CCCC2)cc2c(=O)n(C)c3ccccc3c21`, the values for the growth inhibition in assay [1] and in assay [2] were -12.6% and 3.59%, respectively. Besides, the viability increase in assay [3] is -2.84%. The results for the viability in assay [4] and in assay [5] were 84.3% and 87.4%, respectively. The inhibition in assay [6] was 1.21%. Besides, in assay [7], the RAM network inhibition was 7.72%.
Turning to `Cn1c(=O)oc2cc(S(=O)(=O)N3CCCC3)ccc21`, the growth inhibition in assay [1] was 4.02%; in assay [2], -7.37%. For the same compound, in assay [3], the viability increase was -2.12%. The figures for the viability in assay [4] and in assay [5] were 102% and 97.2%, respectively. The inhibition in assay [6] is 0.645%. Besides, the RAM network inhibition in assay [7] was 0.66%.
Turning to `CC1CCN(c2nc3c(c(=O)n(C)c(=O)n3C)n2CCSc2ncccn2)CC1`, the growth inhibition is -3.47% in assay [1] and -3.19% in assay [2]. In assay [3], the viability increase was -0.04%. Besides, the viability in assay [4] is 99.1%; in assay [5], 96.3%. Besides, the inhibition in assay [6] was 1.61%. Also, the RAM network inhibition in assay [7] was 2.44%.
